The results in this text go back to ChEMBL document CHEMBL4371062, “Synthesis, biological evaluation and molecular docking study of 1,2,3-1H-triazoles having 4H-pyrano[2,3-d]pyrimidine as potential Mycobacterium tuberculosis protein tyrosine phosphatase B inhibitors” (Bioorg Med Chem Lett, 2019).

Assay [1] has as its target T1, Phosphotyrosine protein phosphatase (Mycobacterium tuberculosis, UniProt A0A045ISB3).
T1 sequence (A0A045ISB3 whole entry): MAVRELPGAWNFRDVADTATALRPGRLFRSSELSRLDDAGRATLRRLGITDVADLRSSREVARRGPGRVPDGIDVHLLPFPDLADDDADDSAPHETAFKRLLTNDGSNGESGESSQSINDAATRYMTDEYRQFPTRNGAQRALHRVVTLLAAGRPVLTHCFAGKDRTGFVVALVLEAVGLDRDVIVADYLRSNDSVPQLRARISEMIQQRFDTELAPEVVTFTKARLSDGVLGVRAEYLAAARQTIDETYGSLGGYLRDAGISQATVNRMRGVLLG
Description: Competitive inhibition of Mycobacterium tuberculosis PTPB using varying levels of pNPP as substrate preincubated for 15 mins followed by substrate addition and measured after 2 to 6 mins by Lineweaver-burk plot analysis. In short, it runs like this:
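Substrate pNPP was varied at fixed inhibitor levels of 0, 1, 1.5, 2, 3 and 4 µM, with p-nitrophenol release treated by Michaelis-Menten kinetics. Mechanism was judged from Lineweaver-Burk double-reciprocal plots (1/Vmax y-intercept, KMapp/Vmax slope, −1/KMapp x-intercept). Ki was derived from these plots.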

In assay [2] the target is T2, Phosphotyrosine protein phosphatase (Mycobacterium tuberculosis) (UniProt A0A045ISB3).
T2 sequence (whole entry): T1 sequence (A0A045ISB3 whole entry)
Description: Ratio of IC50 for inhibition of Mycobacterium tuberculosis PTPB to Ki for competitive inhibition of Mycobacterium tuberculosis PTPB.

Assay [3] concerns the target T2, Phosphotyrosine protein phosphatase (Mycobacterium tuberculosis). Description: Inhibition of Mycobacterium tuberculosis PTPB up to 100 uM using pNPP as substrate preincubated for 15 mins followed by substrate addition and measured after 2 to 6 mins. In short, it runs like this:
(§1)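 Recombinant M. tuberculosis PtpB, cloned, expressed and purified as previously described, assayed with p-nitrophenyl phosphate as substrate. IC50 is the mean of three independent experiments.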

Assay [4] deals with T1, Phosphotyrosine protein phosphatase. Description: Inhibition of Mycobacterium tuberculosis PTPB using pNPP as substrate preincubated for 15 mins followed by substrate addition and measured after 2 to 6 mins. Summed up:
as §1

A short description of assay [5]: Antioxidant activity assessed as ABTS radical scavenging activity by measuring trolox equivalent antioxidant capacity after 6 mins by UV/Vis spectrophotometric analysis. The class given is functional.
Assay [6] relates to Mycobacterium tuberculosis. Description: Antitubercular activity against Mycobacterium tuberculosis H37Rv assessed as reduction in relative light units at 5 ug/ml after 72 hrs by luciferase reporter phage assay relative to control. The class given is functional. For orientation: A reporter such as luciferase makes a cellular process visible.
Assay [7] relates to Mycobacterium tuberculosis. Description: Antitubercular activity against Mycobacterium tuberculosis H37Rv assessed as reduction in relative light units at 25 ug/ml after 72 hrs by luciferase reporter phage assay relative to control. The class given is functional.
A further assay relates to Plasmodium falciparum. Description: Antimalarial activity against synchronized ring stage of Plasmodium falciparum measured after 48 hrs. Type of assay: functional, organism-based.
For assay [8], the system named is Mycobacterium tuberculosis. Description: Antitubercular activity against Mycobacterium tuberculosis H37Rv at 100 ug/ml after 28 days by Lowensteine-Jensen method relative to control. Type of assay: functional. The settings on record: 672 h.

Converted amounts (≈) assume the structure as drawn. The source made the active and inactive calls. The rule behind the calls is not given here.

As for `CCOC(=O)C1=C(C)Oc2nc(C)n(Cc3cn([C@@H]4O[C@H](COC(C)=O)[C@@H](OC(C)=O)[C@H](OC(C)=O)[C@H]4OC(C)=O)nn3)c(=O)c2C1c1ccc(C(C)C)cc1` (stereo not given in full), in assay [1], the Ki (commonly a measure of affinity in units of concentration, obtained from inhibition or displacement) stood at 1.1 µM. Also, in assay [2], the Ratio is 1.42. Further, the inhibition (in general, the drop in the measured response relative to a control, in per cent) in [3] is “inactive”.
`CCOC(=O)C1=C(C)Oc2nc(C)n(Cc3cn([C@@H]4O[C@H](COC(C)=O)[C@@H](OC(C)=O)[C@H](OC(C)=O)[C@H]4OC(C)=O)nn3)c(=O)c2C1c1cccc(OC)c1` (stereo not given in full): the IC50 (commonly the concentration at which inhibition is half-maximal) in [4] was determined as 28.2 µM. In other words, the double-digit micromolar range.
The compound `CCOC(=O)C1=C(C)Oc2nc(C)n(Cc3cn([C@@H]4O[C@H](COC(C)=O)[C@@H](OC(C)=O)[C@H](OC(C)=O)[C@H]4OC(C)=O)nn3)c(=O)c2C1c1cccc(O)c1` (stereo not given in full) came in with an IC50 in assay [4] of 35.9 µM. This IC50 and that of the compound before are within 1.5-fold of each other.
The compound `CCOC(=O)C1=C(C)Oc2nc(C)n(Cc3cn([C@@H]4O[C@H](COC(C)=O)[C@@H](OC(C)=O)[C@H](OC(C)=O)[C@H]4OC(C)=O)nn3)c(=O)c2C1c1ccc(Br)cc1` (stereo not given in full) showed a Ki in assay [1] of 1.8 µM. Also, the Ratio in assay [2] turned out to be 1.23. Moreover, the inhibition result in [3] was “inactive”.
Turning to `CCOC(=O)C1=C(N)Oc2[nH]c(=O)[nH]c(=O)c2C1[C@H](O)[C@@H](O)[C@H](O[C@H]1O[C@H](CO)[C@@H](O)[C@H](O)[C@H]1O)[C@H](O)CO` (stereo not given in full), the Activity in assay [5] worked out at 5.24 µM.
`CCOC(=O)C1=C(C)Oc2nc(C)n(Cc3cn([C@@H]4O[C@H](COC(C)=O)[C@@H](OC(C)=O)[C@H](OC(C)=O)[C@H]4OC(C)=O)nn3)c(=O)c2C1c1ccc(Cl)cc1` (stereo not given in full) returned an IC50 in [4] of 35.3 µM.
`CCOC(=O)C1=C(C)Oc2nc(C)n(Cc3cn([C@@H]4O[C@H](COC(C)=O)[C@@H](OC(C)=O)[C@H](OC(C)=O)[C@H]4OC(C)=O)nn3)c(=O)c2C1c1ccccc1Cl` (stereo not given in full) registered an IC50 in assay [4] of 33.2 µM.
For the compound `CCOC(=O)C1=C(C)Oc2nc(C)n(Cc3cn([C@@H]4O[C@H](COC(C)=O)[C@@H](OC(C)=O)[C@H](OC(C)=O)[C@H]4OC(C)=O)nn3)c(=O)c2C1c1ccc(C)cc1` (stereo not given in full), in assay [1], the Ki came to 2.16 µM. Besides, the Ratio in assay [2] was found to be 1.63. In addition, the inhibition entry in [3] was “inactive”.
`CC(=O)OC[C@H]1O[C@@H](OCc2cn(Cc3ccc4ccccc4n3)nn2)[C@H](OC(C)=O)[C@@H](OC(C)=O)[C@H]1OC(C)=O`: in assay [6], the inhibition at 5 µg/mL was 76%. In addition, the inhibition at 25 µg/mL in [7] amounted to 78%.
`CCOC(=O)C1=C(C)Oc2nc(C)n(Cc3cn([C@@H]4O[C@H](COC(C)=O)[C@@H](OC(C)=O)[C@H](OC(C)=O)[C@H]4OC(C)=O)nn3)c(=O)c2C1c1cccc(Cl)c1` (stereo not given in full) displayed an IC50 in assay [4] of 9.52 µM. In other words, the single-digit micromolar range.
In assay [4], `CCOC(=O)C1=C(C)Oc2nc(C)n(Cc3cn([C@@H]4O[C@H](COC(C)=O)[C@@H](OC(C)=O)[C@H](OC(C)=O)[C@H]4OC(C)=O)nn3)c(=O)c2C1c1ccccc1[N+](=O)[O-]` (stereo not given in full) came in with an IC50 of 35.1 µM.
`CCOC(=O)C1=C(C)Oc2nc(C)n(Cc3cn([C@@H]4O[C@H](COC(C)=O)[C@@H](OC(C)=O)[C@H](OC(C)=O)[C@H]4OC(C)=O)nn3)c(=O)c2C1c1ccc(OCC)c(O)c1` (stereo not given in full): the IC50 in [4] was 3.53 µM.
For `CCOC(=O)C1=C(C)Oc2nc(C)n(Cc3cn([C@@H]4O[C@H](COC(C)=O)[C@@H](OC(C)=O)[C@H](OC(C)=O)[C@H]4OC(C)=O)nn3)c(=O)c2C1c1ccccc1O` (stereo not given in full), 29 µM corresponded to half-maximal inhibition in [4] (IC50).
Consider `CCOC(=O)C1=C(N)Oc2[nH]c(=O)[nH]c(=O)c2C1c1c(C)nn(-c2ccccc2)c1-n1ccnc1` (stereo not given), for which the IC50 with Plasmodium falciparum was determined as 0.062 µg/mL (≈ 0.13 µM). This compound also had an inhibition at 100 µg/mL in assay [8] of 92%.
As for `CCOC(=O)C1=C(C)Oc2nc(C)n(Cc3cn([C@@H]4O[C@H](COC(C)=O)[C@@H](OC(C)=O)[C@H](OC(C)=O)[C@H]4OC(C)=O)nn3)c(=O)c2C1c1cc(OC)c(O)c([N+](=O)[O-])c1` (stereo not given in full), the concentration for half-maximal inhibition (IC50) in assay [4] came to 1.56 µM.
The compound `CCOC(=O)C1=C(C)Oc2nc(C)n(Cc3cn([C@@H]4O[C@H](COC(C)=O)[C@@H](OC(C)=O)[C@H](OC(C)=O)[C@H]4OC(C)=O)nn3)c(=O)c2C1c1ccc(O)c(OCC)c1` (stereo not given in full) came in with a 50% inhibitory concentration (IC50) in assay [4] of 7.94 µM.
Still for that read-out and setting: to `CCOC(=O)C1=C(C)Oc2nc(C)n(Cc3cn([C@@H]4O[C@H](COC(C)=O)[C@@H](OC(C)=O)[C@H](OC(C)=O)[C@H]4OC(C)=O)nn3)c(=O)c2C1c1ccccc1OC` (stereo not given in full) belongs 35 µM; to `CCOC(=O)C1=C(C)Oc2nc(C)n(Cc3cn([C@@H]4O[C@H](COC(C)=O)[C@@H](OC(C)=O)[C@H](OC(C)=O)[C@H]4OC(C)=O)nn3)c(=O)c2C1c1ccc([N+](=O)[O-])cc1` (stereo not given in full), 33 µM; to `CCOC(=O)C1=C(C)Oc2nc(C)n(Cc3cn([C@@H]4O[C@H](COC(C)=O)[C@@H](OC(C)=O)[C@H](OC(C)=O)[C@H]4OC(C)=O)nn3)c(=O)c2C1c1cccc([N+](=O)[O-])c1` (stereo not given in full), 45 µM.
The same measure, in the same setting: to `CCOC(=O)C1=C(C)Oc2nc(C)n(Cc3cn([C@@H]4O[C@H](COC(C)=O)[C@@H](OC(C)=O)[C@H](OC(C)=O)[C@H]4OC(C)=O)nn3)c(=O)c2C1c1ccc(Cl)cc1Cl` (stereo not given in full) belongs 44 µM; to `CCOC(=O)C1=C(C)Oc2nc(C)n(Cc3cn([C@@H]4O[C@H](COC(C)=O)[C@@H](OC(C)=O)[C@H](OC(C)=O)[C@H]4OC(C)=O)nn3)c(=O)c2C1c1ccccc1` (stereo not given in full), 47 µM; to `CCOC(=O)C1=C(C)Oc2nc(C)n(Cc3cn([C@@H]4O[C@H](COC(C)=O)[C@@H](OC(C)=O)[C@H](OC(C)=O)[C@H]4OC(C)=O)nn3)c(=O)c2C1c1ccc(O)cc1` (stereo not given in full), 35.3 µM.
`CCOC(=O)C1=C(C)Oc2nc(C)n(Cc3cn([C@@H]4O[C@H](COC(C)=O)[C@@H](OC(C)=O)[C@H](OC(C)=O)[C@H]4OC(C)=O)nn3)c(=O)c2C1c1ccc(N(C)C)cc1` (stereo not given in full) returned an IC50 in assay [4] of 32 µM.
In [4], `CCOC(=O)C1=C(C)Oc2nc(C)n(Cc3cn([C@@H]4O[C@H](COC(C)=O)[C@@H](OC(C)=O)[C@H](OC(C)=O)[C@H]4OC(C)=O)nn3)c(=O)c2C1c1ccc(OC)cc1` (stereo not given in full) showed an IC50 of 29 µM.
As for `CCOC(=O)C1=C(C)Oc2nc(C)n(Cc3cn([C@@H]4O[C@H](COC(C)=O)[C@@H](OC(C)=O)[C@H](OC(C)=O)[C@H]4OC(C)=O)nn3)c(=O)c2C1c1cc(OC)c(O)c(OC)c1` (stereo not given in full), the IC50 in [4] came to 2.22 µM.
In the case of `CCOC(=O)C1=C(C)Oc2nc(C)n(Cc3cn([C@@H]4O[C@H](COC(C)=O)[C@@H](OC(C)=O)[C@H](OC(C)=O)[C@H]4OC(C)=O)nn3)c(=O)c2C1c1cc(OC)cc(OC)c1` (stereo not given in full), 32.5 µM corresponded to half-maximal inhibition in assay [4] (IC50).
Still for that read-out and setting: to `CCOC(=O)C1=C(C)Oc2nc(C)n(Cc3cn([C@@H]4O[C@H](COC(C)=O)[C@@H](OC(C)=O)[C@H](OC(C)=O)[C@H]4OC(C)=O)nn3)c(=O)c2C1c1ccc(O)c(OC)c1` (stereo not given in full) belongs 7.51 µM.
